Source: PubChem
rCAG binder = binders of r(CAG) RNA repeats, primary screen, biochemical, fluorescence. inhibition, % at 3 µM. r(CAG) RNA repeat, TO-PRO-1 dye displacement fluorescence. 370,000 tested, 1.3% active;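 active means inhibition above the plate cutoff, the mean of all test compounds on that plate plus 3 SD, cut at about 35% in these data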;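 further: 0% = DMSO alone and 100% = 100 µM mitoxantrone as full dye displacement; higher means more dye released from RNA so lower well fluorescence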
PRMT1 inh = PRMT1 methyltransferase inhibitors, primary screen, biochemical, fluorescence polarization; Protein arginine N-methyltransferase 1 (Homo sapiens), Q99873; 370,000 tested, 1.3% active; AID 652257, 2013; recombinant PRMT1, activity-based probe fluorescence polarization; inhibition, % at 2.79 µM;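 active means inhibition above about 21% made by adding two undisclosed values, limit read from the data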
Target sequence (Q99873 whole entry, looked up): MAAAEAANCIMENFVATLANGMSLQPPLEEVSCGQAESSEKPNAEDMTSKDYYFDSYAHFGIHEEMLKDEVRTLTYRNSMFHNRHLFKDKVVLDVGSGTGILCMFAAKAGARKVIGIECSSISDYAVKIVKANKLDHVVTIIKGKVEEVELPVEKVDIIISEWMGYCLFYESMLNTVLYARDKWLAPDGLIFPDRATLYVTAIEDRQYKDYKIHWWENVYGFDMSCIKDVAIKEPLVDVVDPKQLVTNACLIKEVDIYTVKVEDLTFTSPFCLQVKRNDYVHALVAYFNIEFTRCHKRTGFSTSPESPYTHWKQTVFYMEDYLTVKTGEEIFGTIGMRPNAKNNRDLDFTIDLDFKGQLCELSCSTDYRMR
TCR-CD3 inh = inhibitors of human TCR-CD3 interaction, primary screen, biochemical, fluorescence, TAMRA-labeled TCR probe. 360,000 tested, 0.37% active. AID 651800, 2012. inhibition, % at 9.4 µM. T-cell receptor (TCR);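 further: recombinant mutant TCR 2C K166C tagged with TAMRA read by polarization; 0% = receptor in buffer alone and 100% = receptor with positive control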
SIAE inh = human SIAE inhibitors, primary screen, biochemical, fluorescence polarization, FP-Rh probe, 1536-well HTS; inhibition, % at 9.66 µM; Sialate O-acetylesterase (Homo sapiens), Q9HAT2; 370,000 tested, 0.69% active; SIAE FP-Rh probe binding;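 active means inhibition above a cutoff: mean of compounds within the control limits plus 3 SD of those, cut at about 17% in these data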;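 further: 0% = plate median of compound wells and 100% = probe without SIAE protein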
mABHD4 FP = ABHD4 inhibitors, primary screen, biochemical, fluorescence polarization, mouse; (Lyso)-N-acylphosphatidylethanolamine lipase (Mus musculus), Q8VD66; purified mABHD4, FP-Rh probe fluorescence polarization; inhibition, % at 8.92 µM; 370,000 tested, 0.54% active; AID 720543, 2013;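 active means inhibition exceeding the mean over every tested compound plus 3 SD, cut at about 30% in these data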;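 further: 0% = plate median of compound wells and 100% = S159A mutant with DMSO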
Target sequence (Q8VD66 whole entry, looked up): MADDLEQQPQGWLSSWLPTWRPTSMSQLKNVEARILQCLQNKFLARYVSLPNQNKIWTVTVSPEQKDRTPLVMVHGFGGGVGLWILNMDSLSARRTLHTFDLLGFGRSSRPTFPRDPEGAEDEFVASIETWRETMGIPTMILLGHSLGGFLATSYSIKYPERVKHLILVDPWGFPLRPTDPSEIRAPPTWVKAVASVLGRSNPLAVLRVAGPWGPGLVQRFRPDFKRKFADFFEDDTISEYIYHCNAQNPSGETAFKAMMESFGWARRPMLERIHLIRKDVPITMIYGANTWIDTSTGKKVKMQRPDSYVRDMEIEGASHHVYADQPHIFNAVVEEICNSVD
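Test system: mABHD4 protein; Read-out basis: % inhibition; Incubation: 45 min + 60 min at 25 °C; Repeats: single replicate; Technique: fluorescence polarization with parallel and perpendicular emission, 525/598 nm; Compound: 8.92 µM, single dose; Benchmarks: full inhibition S159A mutant plus DMSO, zero as sample-well median.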
BSA TAMRA ctr = compounds interfering with TAMRA-BSA probe, counter-screen for TCR-CD3 interaction inhibitor project, biochemical, fluorescence, TAMRA-labeled BSA | AID 652035, 2013 | inhibition, % at 9.4 µM | 1,200 tested, 10% active | TAMRA-labeled BSA probe fluorescence counterscreen | shares compounds with TCR-CD3 inh; in the data active means inhibition above about 23%;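 further: 0% = buffer low control and 100% = reference high control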
TCR-CD3 conf = TCR-CD3 interaction inhibitors, retest, confirmation, biochemical, fluorescence, TAMRA-labeled TCR probe; shares compounds with TCR-CD3 inh; TAMRA-labeled TCR probe fluorescence binding assay; inhibition, % at 9.4 µM; 1,200 tested, 48% active; AID 652036, 2013
The depositor's hits bear a star; . = no result given; + = active, no number. Rows were chosen to be rich in hits. Some 3.3% of all compounds tested hit in one or more screens of this group. Unless noted, no stated cut-off is given here; in the data, active means inhibition above about 19%; inactive means the rest.

SMILES | rCAG binder | PRMT1 inh | TCR-CD3 inh | SIAE inh | mABHD4 FP | BSA TAMRA ctr | TCR-CD3 conf
COc1ccc2c(c1)CNC2CS(=O)(=O)NCC(C)C (stereo unspecified) | 7.1 | -1.2 | . | -5.6 | -9.8 | . | .
NC(=O)[C@@H]1CC2(CC(c3cccc(NC(=O)CC(c4ccccc4)c4ccccc4)c3)=NO2)CN1C(=O)c1ccc(Cl)cc1 (stereo partly specified) | 23.0 | -0.6 | 34.6* | -68.5 | -75.8 | 7.5 | 19.7*
COc1cc(OC)c(N(C)S(=O)(=O)c2cccc(C(=O)OCC(=O)c3c[nH]c4ccccc34)c2)cc1Cl | 27.3 | 0.5 | 38.4* | -108.0 | -87.6 | 3.8 | 18.1
Cc1nc(N)sc1-c1csc(Nc2ncccn2)n1 | 17.1 | 0.9 | 19.6* | 6.9 | 10.9 | 14.8 | 20.4*
Cc1cc(C)cc(N(CC(=O)Nc2ccc(-c3nc4ccc(C)cc4s3)cc2)S(C)(=O)=O)c1 | 16.8 | 1.3 | 49.0* | -4.5 | -9.8 | 18.8 | 32.4*
CCc1ccccc1Nc1nc2ccccc2n1CC | -3.7 | 3.1 | 1.6 | 6.7 | 0.8 | . | .
CC(=O)N(c1ccccc1)C1SC(=O)N(c2ccccc2)C1=O (stereo unspecified) | -3.6 | 13.1 | 4.6 | 1.3 | 5.3 | . | .
CN1C(=O)C(C(=O)Nc2ccccc2F)c2ccccc21 (stereo unspecified) | 5.7 | -3.0 | 19.2* | 0.7 | 6.3 | -1.8 | 1.1
Cc1cc(=O)oc2c(CN3CCC(C)CC3)c(O)c(Cl)cc12 | -1.3 | 6.7 | 24.9* | 26.1* | 28.4 | 33.3* | 35.3*
Cc1ccc(NC(=O)OC2CCC23CCCCC3)cc1 (stereo unspecified) | 1.2 | -2.0 | . | -0.3 | 2.1 | . | .
Cc1cccc2c1cnn2C(=O)CCC(=O)NCc1ccc(F)cc1 | 2.2 | 1.0 | -6.7 | -2.0 | 9.3 | . | .
COc1ccc(NS(=O)(=O)c2cccc(C(=O)NNC(=O)c3ccccc3O)c2)cc1 | 18.4 | 1.8 | 27.6* | -2.0 | 16.4 | -15.5 | 16.5
NC(=O)[C@H]1CC2(CC(c3cccc(NC(=O)CC(c4ccccc4)c4ccccc4)c3)=NO2)CN1C(=O)CC(c1ccccc1)c1ccccc1 (stereo partly specified) | 14.4 | 1.0 | 22.3* | -70.2 | -80.9 | 7.8 | 17.1
O=C1c2cc(CO)cc(O)c2C(=O)c2c(O[C@@H]3OC(CO)[C@@H](O)[C@@H](O)[C@@H]3O)cccc21 (stereo partly specified) | 0.2 | 4.2 | -1.8 | 8.2 | 10.1 | . | .
Oc1ccccc1N=Nc1ccccc1O | 8.0 | 4.5 | 19.0* | 16.7 | 20.2 | -6.0 | 4.9
COc1cc(C2NC(=O)CCC2[N+](=O)[O-])cc(OC)c1OC (stereo unspecified) | 2.2 | 1.5 | 22.6* | -3.2 | -8.2 | -1.6 | -3.3
Cc1ccc(NC(=O)NNC(=O)c2cc3ccccc3cc2O)cc1 | 19.9 | -5.2 | 31.7* | 1.6 | -3.9 | -1.5 | 21.0*
C=CCn1c(-c2ccco2)n[nH]c1=S | 3.0 | 0.0 | 54.1* | -4.6 | -0.7 | 1.0 | -0.1
CC1(C)c2ccccc2N2CCC(=O)NC21/C=C/c1ccco1 (stereo unspecified) | -0.4 | 19.7 | 19.1* | -4.8 | -9.1 | 3.2 | 8.1
C=CCc1cccc2cc(C(=O)NNC(=O)CC#N)c(=O)oc12 | 6.8 | -1.0 | 28.6* | 2.8 | -2.8 | 0.8 | 15.2
CC1(C(=O)NS(=O)(=O)c2cccc(C#N)c2)CCN1C(=O)CCc1ccccc1 (stereo unspecified) | 4.1 | -1.4 | 4.8 | 2.0 | -2.0 | . | .
Cc1ccc(-c2cc(C(=O)NN=Cc3ccc(F)cc3)[nH]n2)cc1C | 11.7 | 5.2 | . | -4.4 | -23.7 | . | .
COc1ccc(-n2cc(COC(=O)NCCc3ccccc3)nn2)cc1 | 0.6 | -1.6 | . | 0.3 | 0.4 | . | .
Cn1cc(CN2CCCC(C(=O)Nc3ccc(-c4cccc(F)c4)cc3)C2)cn1 (stereo unspecified) | -6.9 | -2.7 | -3.5 | 1.0 | 6.5 | . | .
O=C(CSc1nc2cc(Cl)ccc2c(=O)n1Cc1ccco1)Nc1ccc(S(=O)(=O)N2CCOCC2)cc1 | 18.1 | 5.3 | 19.9* | -47.1 | -55.2 | 13.4 | 25.8*
SMILES | rCAG binder | PRMT1 inh | TCR-CD3 inh | SIAE inh | mABHD4 FP | BSA TAMRA ctr | TCR-CD3 conf
O=S1(=O)c2c(cccc2N2CC[C@@H](O)C2)O[C@@H]2CCN1C2 | 17.7 | 3.4 | . | -5.1 | -1.1 | . | .
COc1ccc(S(=O)(=O)Nc2c(C(=O)O)[nH]c3ccc(OC)cc23)cc1 | 25.2 | 11.2 | 3.9 | 10.2 | 16.2 | . | .
Fc1ccc(NC2CCC23CCC(c2ccccc2)CC3)cc1C(F)(F)F (stereo unspecified) | . | 0.9 | . | 4.8 | -15.7 | . | .
C=C(C)Cn1c(SCC(=O)N/N=C(\C)c2ccc([N+](=O)[O-])cc2)nnc1-c1ccc(Br)cc1 | 5.5 | -6.3 | . | -6.2 | -7.0 | . | .
OCc1nc2ccccc2n1CCc1ccccc1 | -0.8 | 2.2 | 23.2* | -7.3 | -1.5 | -5.7 | -3.2
Cc1ccccc1-c1cnn(-c2cccc([N+](=O)[O-])c2)c1N | -5.8 | 2.1 | 4.1 | 0.4 | 5.4 | . | .
Cc1cccc(NC(=S)N(Cc2ccc(Cl)cc2)Cc2ccc(C(=O)O)cc2)c1 | 27.1 | -2.1 | 4.6 | 0.9 | -3.4 | . | .
O=C(NNC(=O)c1ccc(O)cc1O)c1ccc(-c2ccccc2)cc1 | 13.1 | -1.5 | 28.3* | 1.5 | 3.7 | -9.0 | 22.3*
Oc1ccccc1-c1cnc2cccnn12 | 0.5 | -2.0 | 24.3* | 4.4 | 4.3 | -1.9 | -1.2
O=S(=O)(c1ccc(NC(=S)NCCC(c2ccccc2)c2ccccc2)cc1)N1CCOCC1 | 12.5 | 0.5 | 32.8* | -230.0 | -100.7 | 14.1 | 17.6
COc1cccc2c1C(=O)c1c(O)c3c(c(O)c1C2=O)C[C@@](O)(C(=O)CO)C[C@@H]3O[C@H]1C[C@H](N)[C@H](O)[C@H](C)O1 | 9.9 | 128.8* | 137.0* | 39.3* | 52.0* | 157.0* | 126.6*
COc1ccc(C(=O)NNC(=O)c2ccc3ccccc3c2O)cc1 | 2.4 | 0.0 | 37.9* | 13.8 | 6.1 | -10.7 | 37.8*
CC(=O)Nc1sc(C)c(C)c1C(=O)OCC(=O)N(CCC#N)c1cc(C)cc(C)c1 | 1.0 | -0.6 | 7.5 | 5.0 | 2.8 | . | .
NNC(=O)c1nc[nH]c1C(=O)Nc1ccccc1[N+](=O)[O-] | 8.6 | 0.9 | 30.1* | 2.3 | -1.0 | -6.7 | 10.2
COc1ccc(/C=N/c2oc(C)c(C)c2C#N)c(OC)c1 | -2.0 | -2.2 | 7.1 | 10.1 | -2.8 | . | .
Cc1nnc(SCC2=C(C(=O)O)N3C(=O)C(NC(=O)Cn4cnnn4)C3SC2)s1 (stereo unspecified) | 6.2 | 12.1 | 5.5 | 13.9 | -3.0 | . | .
